Experiments:
[1] = Protein binding in mouse plasma assessed as unbound fraction; assay type: ADME, cell-free
[2] = Oral bioavailability in monkey at 5 mg/kg; assay type: ADME, organism-based, Macaca mulatta; details: rhesus monkey, in vivo
[3] = Oral bioavailability in rat at 5 mg/kg; assay type: ADME, organism-based; details: in vivo
[4] = target: T1, Solute carrier organic anion transporter family member 1B1 (Homo sapiens, UniProt Q9Y6L6); experiment: Inhibition of OATP1B1 (unknown origin); assay type: ADME
T1 sequence (Q9Y6L6 whole entry): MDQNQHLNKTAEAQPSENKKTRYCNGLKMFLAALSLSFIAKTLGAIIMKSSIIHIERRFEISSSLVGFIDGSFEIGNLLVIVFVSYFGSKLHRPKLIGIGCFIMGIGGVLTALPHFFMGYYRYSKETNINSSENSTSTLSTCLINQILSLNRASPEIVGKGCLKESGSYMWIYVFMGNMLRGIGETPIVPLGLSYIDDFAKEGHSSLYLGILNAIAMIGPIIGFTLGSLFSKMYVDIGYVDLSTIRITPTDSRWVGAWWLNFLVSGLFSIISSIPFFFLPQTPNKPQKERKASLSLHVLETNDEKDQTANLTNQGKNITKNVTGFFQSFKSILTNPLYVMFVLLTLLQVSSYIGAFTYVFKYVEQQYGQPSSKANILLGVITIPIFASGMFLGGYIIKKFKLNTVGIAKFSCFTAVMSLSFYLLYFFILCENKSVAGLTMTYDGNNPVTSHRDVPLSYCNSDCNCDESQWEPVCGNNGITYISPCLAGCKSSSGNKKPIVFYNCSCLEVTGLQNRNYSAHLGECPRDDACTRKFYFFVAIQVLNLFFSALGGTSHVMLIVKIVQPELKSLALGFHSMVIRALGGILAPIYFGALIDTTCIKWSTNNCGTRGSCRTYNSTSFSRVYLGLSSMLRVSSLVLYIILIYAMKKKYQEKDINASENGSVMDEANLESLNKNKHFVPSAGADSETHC

[5] = target: Cytochrome P450 3A4 (Homo sapiens, UniProt P08684); experiment: Inhibition of CYP3A4 (unknown origin) assessed as inactivation relative to control; assay type: ADME
Sequence of Cytochrome P450 3A4 (P08684 whole entry): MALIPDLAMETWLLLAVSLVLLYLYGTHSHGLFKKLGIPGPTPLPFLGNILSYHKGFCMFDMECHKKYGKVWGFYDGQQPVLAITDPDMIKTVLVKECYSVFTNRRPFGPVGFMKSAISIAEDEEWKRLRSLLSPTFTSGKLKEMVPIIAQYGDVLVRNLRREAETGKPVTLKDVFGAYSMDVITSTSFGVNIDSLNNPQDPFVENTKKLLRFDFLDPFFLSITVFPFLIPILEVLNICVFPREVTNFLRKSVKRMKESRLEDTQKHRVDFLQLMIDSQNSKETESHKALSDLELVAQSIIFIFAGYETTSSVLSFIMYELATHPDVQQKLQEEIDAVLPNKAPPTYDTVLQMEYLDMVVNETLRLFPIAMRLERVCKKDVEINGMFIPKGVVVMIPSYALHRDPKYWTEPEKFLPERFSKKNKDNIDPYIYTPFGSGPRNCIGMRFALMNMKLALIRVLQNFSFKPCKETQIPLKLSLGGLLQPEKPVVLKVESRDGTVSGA

[6] = target: Cytochrome P450 2D6 (Homo sapiens, UniProt P10635); experiment: Inhibition of CYP2D6 (unknown origin) assessed as inactivation relative to control; assay type: ADME
Sequence of Cytochrome P450 2D6 (P10635 whole entry): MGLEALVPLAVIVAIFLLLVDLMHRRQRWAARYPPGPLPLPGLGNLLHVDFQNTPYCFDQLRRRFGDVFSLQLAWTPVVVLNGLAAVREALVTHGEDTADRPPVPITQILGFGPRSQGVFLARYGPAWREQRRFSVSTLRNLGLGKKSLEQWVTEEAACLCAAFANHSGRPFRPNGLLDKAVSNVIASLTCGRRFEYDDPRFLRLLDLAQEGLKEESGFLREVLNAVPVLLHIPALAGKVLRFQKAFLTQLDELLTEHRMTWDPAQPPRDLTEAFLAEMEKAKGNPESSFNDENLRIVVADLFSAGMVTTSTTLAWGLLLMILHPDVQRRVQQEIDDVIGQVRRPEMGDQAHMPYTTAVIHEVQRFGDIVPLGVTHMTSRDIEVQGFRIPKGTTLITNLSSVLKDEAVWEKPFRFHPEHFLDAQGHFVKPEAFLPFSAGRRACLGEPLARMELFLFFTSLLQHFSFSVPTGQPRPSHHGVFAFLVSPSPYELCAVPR

[7] = test system: KP-4; experiment: Anticancer activity in MTAP-null human KP-4 cells xenografted mouse model assessed as tumor growth inhibition at 30 mg/kg, po qd treated for 38 days relative to control; assay type: functional; details: KP-4, po, 912 h, time 38 day, read-out: TGI
Method in brief: (§1)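 Subcutaneous KP4 MTAP-null xenograft mice, 12 per arm (60 animals), dosed orally once daily on days 24−38 at 10−200 mg/kg. Tumor SAM levels and plasma compound exposure were monitored; plasma sampled up to 24 h after the last dose. Mean tumor volume and body weight change were tracked; error bars are SEM.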

[8] = test system: KP-4; experiment: Anticancer activity in MTAP-null human KP-4 cells xenografted mouse model assessed as tumor growth inhibition at 100 mg/kg, po qd treated for 38 days relative to control; assay type: functional; details: KP-4, po, 912 h, time 38 day, read-out: TGI; method in brief: as §1
[9] = test system: KP-4; experiment: Anticancer activity in MTAP-null human KP-4 cells xenografted mouse model assessed as inhibition of SAM production at 30 mg/kg, po qd treated for 38 days relative to control; assay type: functional; details: KP-4, po, 912 h, time 38 day; method in brief: as §1
[10] = test system: HCT-116; experiment: Anticancer activity in MTAP-null human HCT116 cells xenografted mouse model assessed as tumor growth inhibition at 10 mg/kg, po qd treated for 38 days relative to control; assay type: functional; details: HCT-116, po, 912 h, time 38 day, read-out: TGI

Question: What does the source list for `COc1ccc(-c2c(Nc3ccccn3)[nH]c3c(C4=CCCCC4)c(-c4ccccc4)nn3c2=O)cc1`?
Answer: fraction unbound [1]: 0.0028; bioavailability [2]: 31%; bioavailability [3]: 92%; IC50 [4]: 2.1 µM; INH [5]: > 50 µM; INH [6]: > 50 µM; inhibition in vivo at 30 mg/kg [7]: 48%; inhibition in vivo at 100 mg/kg [8]: 66%; inhibition in vivo at 30 mg/kg [9]: 44.7%; inhibition in vivo at 10 mg/kg [10]: 75%

Reference: ChEMBL document CHEMBL4834423, “Discovery of AG-270, a First-in-Class Oral MAT2A Inhibitor for the Treatment of Tumors with Homozygous MTAP Deletion” (J Med Chem, 2021)
